Experimental data published in PMC3511619 (Journal of ethnopharmacology, 2012).

Legend:
HCV NS5B = HCV NS5B (Hepatitis C virus genotype 1b, UniProt P26663); assay: RdRp assay; format: biochemical; details: for IC90: read-out: IC90, RdRp activity of HCV NS5B; for IC50, inhibition of NS5B RdRp activity in vitro: single isolates
MH14 cells = assay: MTT assay; details: for effect on cell growth / influence on cell viability / toxicity: 48 h, MH14 cells; for influence on cell viability: 2 μM and 10 μM; for toxicity: 50 μM and 100 μM
[1] = system: HCV subgenomic replicon (HCV RNA) in MH14 cells; assay: Quantitation of HCV RNA by RT-PCR in MH14 cells; format: cell-based, Hepatitis C virus; details: for inhibition of HCV RNA replication: 500 μM; for HCV replication reduced: 100 μM
How it was run: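 MH14 cells carrying a stable HCV subgenomic replicon were kept at 37 °C, 5% CO2 in DMEM with 10% FBS, penicillin/streptomycin, glutamine and 300 μg/ml G418. Cells were grown 60 h with or without test compound dissolved in DMSO. Total RNA was TRIzol-extracted. HCV RNA was reverse-transcribed with an HCV-specific primer and PCR-amplified for 25 cycles (1 min each at 94, 52, 72 °C). GAPDH mRNA served as internal control.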

[2] = system: p53 expression in peripheral blood mononuclear cells (PBMC); assay: p53 expression in peripheral blood mononuclear cells; format: cell-based
[3] = system: HCV subgenomic replicon (NS5B, NS5A expression) in MH14 cells; format: cell-based, Hepatitis C virus; details: for viral replication reduced (first statement, Fig. 4 B, C): cell culture system; for inhibition at 100 µM: Hepatitis C virus, MH14, read-out: inhibition of NS5B
How it was run: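 MH14 cells with stably replicating HCV subgenomic replicon, grown at 37 °C, 5% CO2 in DMEM with 10% FBS, penicillin/streptomycin, glutamine and 300 μg/ml G418. Cells were exposed to DMSO-dissolved test compound for 48 h, washed, lysed in SDS buffer, boiled, and clarified. Blots were probed with anti-NS5B, NS5A or actin (1:500, overnight, 4 °C), then HRP secondary (1:5,000, 1 h). Chemiluminescent detection used β-actin as the loading control.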

HCV NS5B (CΔ21) = HCV NS5B (CΔ21) (Hepatitis C virus genotype 1b, UniProt P26663); assay: Fluorescence quenching binding assay; details: for time to binding equilibrium with NS5B (fluorescence quenched): data not shown
[4] = system: tumor suppressor protein, p53; assay: p53 expression; format: cell-based; details: cells not given

Structure (SMILES) | IC50 (HCV NS5B) [µM] | effect on cell growth (MH14 cells) | inhibition of HCV RNA replication [1] | IC90 (HCV NS5B) [µM] | effect on p53 expression [2] | cytotoxicity in MH14 cell (MH14 cells) | viral replication reduced (first statement, Fig. 4 B, C) ([3]; 50 μM) [%] | inhibition at 100 µM [3] [%] | Kd (HCV NS5B (CΔ21)) [µM] | time to binding equilibrium with NS5B (fluorescence quenched) (HCV NS5B (CΔ21)) [min] | HCV replication inhibited, judged by HCV RNA level ([1]; 50 μM) [%] | HCV replication reduced [1] | effect on tumor suppressor protein p53 [4] | IC50, inhibition of NS5B RdRp activity in vitro (HCV NS5B) | influence on cell viability (MH14 cells) | toxicity (MH14 cells) | inhibition of NS5B expression ([3]; 10 μM, MH14 cells, 48 h) [%] | NS5B expression by Western blot ([3]; 50 μM, MH14 cells, 48 h) | HCV replication inhibited, judged by HCV RNA level ([1]; 10 μM) [%]
O=C(O)c1ccc(O)c(O)c1 [Compound 1, 3,4-dihydroxybenzoic acid] | 400 | enhanced cellular proliferation | inhibited HCV RNA replication only at very high concentrations | – | – | – | – | – | – | – | – | – | – | – | – | – | – | – | –
O=c1cc(-c2ccc(O)c(O)c2)oc2cc(O)cc(O)c12 [Compound 3, luteolin] | 11.3 | – | – | 52 | no effect | comparable high cytotoxicity | ~50 | > 90 | 31.5 | ≤ 1 | 50 | approximately 80% | strongly up-regulate | – | – | – | – | – | –
COc1cc(O)c2c(c1)oc(=O)c1c3cc(O)c(O)cc3oc21 [Compound 4, wedelolactone] | 7.7 | – | – | 32 | – | – | – | – | 24.3 | ≤ 1 | 80 | – | – | indistinguishable | no influence on cell viability | toxic | > 80 | could not detect the expression of NS5B | 30
O=c1cc(-c2ccc(O)cc2)oc2cc(O)cc(O)c12 [Compound 5, apigenin] | 175 | – | – | – | no effect | comparable high cytotoxicity | ~50 | > 90 | 122 | ≤ 1 | 50 | ~90% | strongly up-regulate | – | no influence on cell viability | toxic | – | – | –
O=C(O)c1ccc(O)cc1 [Compound 2, 4-hydroxybenzoic acid] | – | enhanced cellular proliferation | inhibited HCV RNA replication only at very high concentrations | – | – | – | – | – | – | – | – | – | – | did not inhibit | – | – | – | – | –
